Laboratory results from ChEMBL document CHEMBL1131384, “Synthesis and structure-activity relationships of potent and orally active 5-HT4 receptor antagonists: indazole and benzimidazolone derivatives” (J Med Chem, 1998).

How the values were obtained:
[1] = molecular target: 5-hydroxytryptamine receptor 4 (Rattus norvegicus) (UniProt Q62758); assay: Antagonistic activity evaluated by ability to block serotonin induced relaxation via 5-hydroxytryptamine 4 receptor) in carbamylcholine (10e-6 M) contracted esophagus at a concentration of 0.1 mg/kg (p.o.); type: functional, organism-based; design: dose 0.1 mg/kg
Procedure, shortened: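 Rats were dosed with the antagonist by oral gavage. Esophagus was removed 3 h after dosing and challenged ex vivo with serotonin. Read-out was % relaxation of the carbamylcholine-contracted tissue to 10^-6 M 5-HT, given as mean ± SEM with the number of determinations.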

[2] = molecular target: T1, Adrenergic receptor alpha-1 (Rattus norvegicus) (UniProt P15823+P23944+P43140); assay: Affinity for the alpha-1 adrenergic receptor determined by the displacement of [3H]prazosin from rat whole brain tissue.; type: tissue-based
[3] = molecular target: 5-hydroxytryptamine receptor 4 (Rattus norvegicus) (UniProt Q62758); assay: Antagonistic activity of compound was evaluated by ability to block serotonin induced relaxation (mediated by activation of 5-hydroxytryptamine 4 receptor) in carbamylcholine (10e-6 M) contracted esophagus at a concentration of 3*10e-7 M.; type: functional
Procedure, shortened: (§1)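 Isolated rat esophagus precontracted with carbamylcholine (10^-6 M), then challenged with serotonin (1 μM) in the presence of antagonist at the stated concentration or vehicle. Read-out is % relaxation to serotonin, given as mean ± SEM with the number of determinations.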

[4] = molecular target: 5-hydroxytryptamine receptor 4 (Rattus norvegicus) (UniProt Q62758); assay: Antagonistic activity by ability to block serotonin induced relaxation (mediated by activation of 5-hydroxytryptamine 4 receptor) in carbamylcholine (10e-6 M) contracted esophagus at a concentration of 10e-6 M.; type: functional, tissue-based
Procedure, shortened: (§2)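 Isolated rat esophagus precontracted with carbamylcholine (10^-6 M). Tissue was challenged with serotonin (1 µM) in the presence of the antagonist at a given concentration or of vehicle. Relaxation was recorded as % relaxation to 10^-6 M 5-HT, given as mean ± SEM with the number of determinations.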

[5] = molecular target: 5-hydroxytryptamine receptor 4 (Rattus norvegicus) (UniProt Q62758); assay: Antagonistic activity by ability to block serotonin induced relaxation (mediated by activation of 5-hydroxytryptamine 4 receptor) in carbamylcholine (10e-6 M) contracted esophagus at a concentration of 10e-7 M.; type: functional, tissue-based; procedure, shortened: as §2
[6] = molecular target: Serotonin 3 (5-HT3) receptor (Homo sapiens) (UniProt P46098+A5X5Y0+O95264+Q70Z44+Q8WXA8); assay: The compound was tested for binding affinity against 5-hydroxytryptamine 3 receptor in guinea pig ileum.; type: tissue-based; conditions: Cavia porcellus, target entry is the homologue from another species
[7] = molecular target: 5-hydroxytryptamine receptor 4 (Rattus norvegicus) (UniProt Q62758); assay: Antagonistic activity evaluated by ability to block serotonin induced relaxation (via 5-hydroxytryptamine 4 receptor) in carbamylcholine (10e-6 M) contracted esophagus at a concentration of 3*10e-8 M.; type: functional; procedure, shortened: as §1
[8] = molecular target: 5-hydroxytryptamine receptor 4 (Rattus norvegicus) (UniProt Q62758); assay: Antagonistic activity evaluated by ability to block serotonin induced relaxation (mediated by activation of 5-hydroxytryptamine 4 receptor) in carbamylcholine (10e-6 M) contracted esophagus at a concentration of 10e-5 M.; type: functional, tissue-based; procedure, shortened: as §2
[9] = molecular target: Serotonin 2 (5-HT2) receptor (Rattus norvegicus) (UniProt P30994+P08909+P14842); assay: Binding affinity against 5-hydroxytryptamine 2 receptor in serotonin-induced contraction of the rat aorta; type: tissue-based
[10] = molecular target: T1, Adrenergic receptor alpha-1 (Rattus norvegicus); assay: Binding affinity for Alpha-1 adrenergic receptor in rat aorta determined by block of norepinephrine induced contraction of rat aorta; type: tissue-based
[11] = molecular target: 5-hydroxytryptamine receptor 4 (Rattus norvegicus) (UniProt Q62758); assay: Antagonistic activity evaluated by ability to block serotonin induced relaxation (mediated by activation of 5-hydroxytryptamine 4 receptor) in carbamylcholine (10e-6 M) contracted esophagus at a concentration of 10e-8 M.; type: functional, tissue-based; procedure, shortened: as §2
[12] = molecular target: 5-hydroxytryptamine receptor 4 (Rattus norvegicus) (UniProt Q62758); assay: Antagonistic activity of compound was evaluated by ability to block serotonin induced relaxation (mediated by activation of 5-hydroxytryptamine 4 receptor) in carbamylcholine (10e-6 M) contracted esophagus at a concentration of 10e-7 M.; type: functional; procedure, shortened: as §1

Sequence of 5-hydroxytryptamine receptor 4 (Rattus norvegicus) (Q62758 whole entry): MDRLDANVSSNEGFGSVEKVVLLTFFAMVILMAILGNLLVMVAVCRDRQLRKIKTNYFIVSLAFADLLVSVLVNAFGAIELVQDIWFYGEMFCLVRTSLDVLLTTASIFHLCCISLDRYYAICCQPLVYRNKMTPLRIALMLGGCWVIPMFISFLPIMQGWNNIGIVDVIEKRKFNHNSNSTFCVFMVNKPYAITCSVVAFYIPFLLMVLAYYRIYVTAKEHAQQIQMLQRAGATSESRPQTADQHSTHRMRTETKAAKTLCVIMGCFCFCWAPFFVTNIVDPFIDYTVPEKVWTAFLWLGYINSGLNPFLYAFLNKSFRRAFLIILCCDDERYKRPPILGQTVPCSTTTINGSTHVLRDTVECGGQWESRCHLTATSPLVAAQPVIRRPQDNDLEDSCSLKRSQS
Sequence of Serotonin 2 (5-HT2) receptor (Rattus norvegicus) (P08909 whole entry, looked up): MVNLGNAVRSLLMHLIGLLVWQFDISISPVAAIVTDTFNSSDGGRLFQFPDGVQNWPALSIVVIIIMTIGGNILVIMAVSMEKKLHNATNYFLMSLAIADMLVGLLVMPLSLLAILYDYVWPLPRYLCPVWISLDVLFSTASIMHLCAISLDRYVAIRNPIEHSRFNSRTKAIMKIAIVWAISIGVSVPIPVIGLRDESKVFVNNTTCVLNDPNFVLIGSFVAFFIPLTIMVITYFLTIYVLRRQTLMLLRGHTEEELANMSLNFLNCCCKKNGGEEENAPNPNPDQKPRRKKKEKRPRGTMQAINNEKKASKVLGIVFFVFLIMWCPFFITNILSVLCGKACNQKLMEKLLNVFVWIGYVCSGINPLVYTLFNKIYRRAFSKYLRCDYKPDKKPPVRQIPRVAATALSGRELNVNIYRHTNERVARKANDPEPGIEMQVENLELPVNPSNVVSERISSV
Sequence of Serotonin 2 (5-HT2) receptor (Rattus norvegicus) (P14842 whole entry, looked up): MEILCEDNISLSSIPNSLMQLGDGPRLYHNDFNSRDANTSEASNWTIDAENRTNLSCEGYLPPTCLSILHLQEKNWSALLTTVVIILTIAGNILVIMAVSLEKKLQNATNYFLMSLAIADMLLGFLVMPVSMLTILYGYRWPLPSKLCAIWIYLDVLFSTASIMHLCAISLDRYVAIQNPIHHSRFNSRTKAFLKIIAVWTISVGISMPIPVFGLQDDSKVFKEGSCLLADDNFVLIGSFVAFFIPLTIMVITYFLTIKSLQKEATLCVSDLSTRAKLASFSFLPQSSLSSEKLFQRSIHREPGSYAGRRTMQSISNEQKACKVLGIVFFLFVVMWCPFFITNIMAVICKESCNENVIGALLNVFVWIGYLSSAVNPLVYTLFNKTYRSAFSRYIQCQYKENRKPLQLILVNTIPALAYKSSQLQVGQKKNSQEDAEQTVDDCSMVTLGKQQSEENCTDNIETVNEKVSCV
Sequence of Serotonin 2 (5-HT2) receptor (Rattus norvegicus) (P30994 whole entry, looked up): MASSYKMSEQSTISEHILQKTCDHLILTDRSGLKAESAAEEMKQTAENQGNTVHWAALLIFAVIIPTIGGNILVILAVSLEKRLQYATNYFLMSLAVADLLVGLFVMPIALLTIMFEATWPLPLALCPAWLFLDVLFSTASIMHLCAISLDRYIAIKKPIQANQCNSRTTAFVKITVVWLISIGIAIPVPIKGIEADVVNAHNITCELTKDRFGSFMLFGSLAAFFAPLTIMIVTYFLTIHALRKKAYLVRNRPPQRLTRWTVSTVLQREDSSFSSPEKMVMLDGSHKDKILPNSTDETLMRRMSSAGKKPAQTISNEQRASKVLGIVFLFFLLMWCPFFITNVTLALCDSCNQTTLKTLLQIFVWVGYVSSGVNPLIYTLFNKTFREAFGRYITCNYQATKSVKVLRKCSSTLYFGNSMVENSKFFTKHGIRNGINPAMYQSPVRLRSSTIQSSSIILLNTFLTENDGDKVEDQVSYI

## CC(C)n1nc(C(=O)NCCCN2CCCCC2)c2ccccc21
[1]
  Relaxation: 15%
[2]
  pKi: < 4.5
[3]
  Relaxation: 14.3%
[4]
  Relaxation: 6.3%
[5]
  Relaxation: 27.3%

## CC(C)n1nc(C(=O)NC2CCN(C)CC2)c2ccccc21
[6]
  pKb: 6.3
[7]
  Relaxation: 37.3%

## CN1[C@@H]2CC[C@H]1C[C@@H](NC(=O)c1cc(Cl)cc3c1OC(C)(C)C3)C2
[6]
  pKb: 8.78
[4]
  Relaxation: 37%
[8]
  Relaxation: 22.2%

## COc1cc(N)c(Cl)cc1C(=O)NC1CCN(CCCOc2ccc(F)cc2)CC1OC (stereo not drawn)
[4]
  Relaxation: 7%
[9]
  pKb: 7.89
[8]
  Relaxation: 20.3%
[10]
  pKb: 6.7

## CC(C)n1nc(C(=O)NCCN2CCCCC2)c2ccccc21
[1]
  Relaxation: 38%
[6]
  pKb: 5.8
[2]
  pKi: 4.8
[9]
  pKb: < 5
[5]
  Relaxation: 22%
[8]
  Relaxation: 6.6%
[10]
  pKb: 4.9

## CC(C)n1nc(C(=O)NC2CC3CCC(C2)N3C)c2ccccc21 (stereo not drawn)
[11]
  Relaxation: 43.2%
[12]
  Relaxation: 9%
[4]
  Relaxation: 8%

## CC(C)n1c(=O)n(C(=O)NC2CC3CCC(C2)N3C)c2ccccc21 (stereo not drawn)
[6]
  pKb: 7.5
[11]
  Relaxation: 55%
[7]
  Relaxation: 13.8%
[4]
  Relaxation: 2.7%
